# Screening results as filed in PubChem.
# PolyA inh: blocks polyadenylation in yeast reporter cells; S. cerevisiae SKY197-pL101 polyadenylation reporter, beta-gal luminescence; efflux-impaired pdr1/pdr3 knockout yeast; score 100 = 6 SD above DMSO; AID 1875; activity score, % at 12 µM; actives 0.02% (n = 300,000);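 active = lowest replicate activity score at least 50, where 100 means six control SD above control mean; inconclusive = lowest score under 50 but half or more replicates reach 50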;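 note: yeast exposed to compound for 9 h at 30 °C; higher score means more reporter readthrough which indicates perturbed polyadenylation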
# NLRP3 yeast inh: NALP3 inhibition in yeast | Yeast reconstituted NLRP3/ASC/caspase-1, beta-gal luminescence, 24 h | inhibition, % at 10 µM | actives 0.39% (n = 330,000);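 active = inhibition of 50% or more; inactive = inhibition below 50%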;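 note: plate controls were induced DMSO wells for no effect and uninduced yeast grown without galactose for full effect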
# Calb FLC: C. albicans growth modulation with fluconazole; actives 0.57% (n = 300,000); AID 1979; growth inhibition, % (test concentration not listed); C. albicans CaCi-2 (fluconazole-resistant clinical isolate) + fluconazole, Alamar Blue growth, 48 h;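 active = growth inhibition above about 58% in most replicates, limit read from the data, passing the limit was not always enough; inconclusive = exactly half the replicates above a set limit; inactive = most replicates below a set limit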;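 note: all wells also contain fluconazole at 8 µg/ml as a sub-toxic cotreatment; 0% = median of DMSO wells and 100% = median of geldanamycin control wells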
# Lmaj promast: Leishmania major promastigote growth inhibition; Leishmania major promastigotes, resazurin fluorescence viability; inhibition, % at 10 µM; actives 9% (n = 200,000); AID 1063; in the data active = inhibition above about 50%;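 note: promastigotes grown with compound for 44 hours at 28 °C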
# T cruzi inh: blocks replication of Trypanosoma cruzi. T. cruzi beta-gal in NIH3T3, luminescence, 90 h. inhibition, % (no concentration beside the values). actives 1.4% (n = 300,000). AID 1885;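 active = mean inhibition across valid replicates above about 55%, limit read from the data; inconclusive = mean below that limit but half or more replicates reach it; inactive = mean below it, under half of replicates reach it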;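 note: signal also drops with host cell toxicity which is not excluded here; 0% = plate median of DMSO wells and 100% = zero luminescence signal; higher percent means less beta-gal luminescence so fewer parasites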
#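 Assay system: NIH/3T3 fibroblasts plus reporter T. cruzi. Amount: NIH/3T3 cells, 5,000 per well. Buffer or medium: DMEM, 2% fetal bovine serum. Doses: compound pinned at 50 nL/well, DMSO. Schedule: ≥90 h infection period, 3 h prior cell attachment. Signal: luminescent β-galactosidase signal after 60 min lysis. Read-out: parasite load inhibition, %.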
# NALP1 inh: NALP1 inhibition | S. cerevisiae NALP1/ASC/caspase-1 growth, X-gal OD620, 72 h | inhibition, % at 10 µM | actives 0.61% (n = 280,000); in the data active = inhibition mostly above about 24%, no sharp cut-off; inactive = mostly below about 32%
# * marks the source's active call; other numbers are inactive results; ? = inconclusive; . = no result given. The entries come from a sample that favours hits as a whole.
SMILES,PolyA inh,NLRP3 yeast inh,Calb FLC,Lmaj promast,T cruzi inh,NALP1 inh
CCOCCCNC(=O)/C(C#N)=C/c1cc(C)c(O)c(C)c1,-32,28,-2,3,-13,15
CCCCN(CC)CCCNC(=O)c1cc2c(=O)n(C)c3ccccc3c2n1C,2,2,-1,80*,19,9
Cc1cc(C)nc(SCc2ccc(C(=O)N/N=C/c3cccc(O)c3O)cc2)n1,-10,9,-1,98*,34,20
O=C(NCCCCc1ccccc1)c1cc([N+](=O)[O-])cc([N+](=O)[O-])c1,1,22,-8,.,63*,9
O=C(N1CCCCCC1)n1c(Cc2ccccc2)nc2ccccc21,-2,19,1,63*,1,6
COc1cccc2c1OCC(CN1CCN(CCC(C)C)C(CCO)C1)=C2 (configuration not stated),4,-6,2,70*,17,0
Cc1ccc(C(=O)NC(=S)NNC(=O)CCN2CCOCC2)cc1,3,20,-5,-2,-19,-8
Fc1cccc2sc(Nc3nnc(-c4ccco4)o3)nc12,14,43,85*,-3,23,24
CSc1ccc(C2=CC(=O)C[C@H](c3ccc(F)cc3)C2)cc1,.,11,.,.,.,.
CC(C)CCn1c2ccccc2c2cc(CC(N)=O)ccc21,-6,34,-4,.,12,3
COc1ccc(OC)c(C(=O)c2ccc(C(=O)Nc3ccc(NC(C)=O)cc3)cc2)c1,-17,14,2,.,9,14
COc1ccc(NC(=O)Cn2c(=O)sc3ccccc32)c(OC)c1,6,-4,-2,6,2,39*
CCOC(=O)CSc1nc2ccccc2c(=O)[nH]1,-23,-7,0,-4,-3,.
CN(C)Cc1nc2ccccc2c(=O)n1Cc1nc(-c2cc3ccccc3o2)cs1,-6,14,-8,33,65*,2
CCOc1ccc(C2c3c(oc4ccccc4c3=O)C(=O)N2c2ccc(C)cn2)cc1OC (configuration not stated),4,21,4,80*,33,43
CCOc1ccc2nc(NC(=O)C3CCCN(S(=O)(=O)c4cccc5nonc45)C3)sc2c1 (configuration not stated),2,4,4,2,57*,-1
COc1ccc(OC)c(-c2csc(NC(=O)CSc3ccccc3)n2)c1,-5,20,-3,77*,-9,45
CC(C)(C)c1ccc(S(=O)(=O)N2CCC(c3nc4ccc(Cl)cc4[nH]3)CC2)cc1,2,13,-23,18,55*,8
COc1cccc(CNC23CC4CC(CC(C4)C2)C3)c1OCc1ccccc1,1,12,?,92*,43,-20
O=C(CCc1ccccc1)NNC(=S)NC(=O)c1ccccc1,-62,31,110*,25,-24,-1
Cc1ccc(Cl)c(OCC(=O)Nc2cccnc2)c1,-7,27,5,.,-5,-1
O=C(COC(=O)c1ccccc1Br)Nc1cc(S(=O)(=O)N2CCOCC2)ccc1N1CCCC1,-24,21,0,30,4,6
COc1cccc(N=Nc2c(N)[nH]n3c(=O)cc(-c4ccccc4)nc23)c1,0,17,5,92*,.,-1
O=C(Nc1cc(Sc2ccccn2)cc([N+](=O)[O-])c1)c1ccc([N+](=O)[O-])cc1,.,1,-7,-6,.,6
C=CCNCC#CCOc1ccc(OC)cc1,2,18,-3,99*,7,0
SMILES,PolyA inh,NLRP3 yeast inh,Calb FLC,Lmaj promast,T cruzi inh,NALP1 inh
CC(=O)CSc1nc2ccccc2o1,-12,-16,9,-4,-4,-8
Brc1cccc(OCCCNC2CCCC2)c1,16,23,2,.,6,13
O=C(N/N=C/c1ccccn1)c1cccs1,-1,16,-7,77*,-10,-5
COc1ccc(Cl)cc1C(Nc1cccnc1)c1ccc2cccnc2c1O (configuration not stated),0,1,102*,62*,72*,16
Nc1c(-c2ccc(Cl)cc2)cnn1-c1cc(C(F)(F)F)cc(C(F)(F)F)c1,-3,1,-6,.,19,.
COc1ccc(Br)cc1C1CC(=O)C(C)C(c2cc(Br)ccc2OC)N1 (configuration not stated),-5,22,3,.,14,29
COC(=O)C1=NN(C(=O)c2ccc(Cl)cc2)C(O)(c2ccccc2)C1 (configuration not stated),-24,1,59*,-11,-17,2
COc1ccc(C(=O)Nc2cc(C)nn2-c2ccc(F)cc2)cc1,1,24,4,.,-7,3
CCOc1cccc(CNc2ccc(O)cc2)c1OCc1ccccc1Cl,4,12,0,99*,-15,26
CCC(=O)N1N=C(c2ccc(NS(=O)(=O)c3ccccc3)cc2)CC1c1ccco1 (configuration not stated),.,-1,.,.,.,.
CCOc1cc(NC(=S)Nc2cccc(OC)c2)c(OCC)cc1NC(=O)c1ccc(C)cc1,3,17,2,-3,21,-10
CN(C)S(=O)(=O)c1ccc(C(=O)Nc2nnc(SCc3cccc(F)c3)s2)cc1,0,9,-10,52*,-17,21
O=C(NCCCn1ccnc1)c1ccccc1Br,18,20,-11,.,-6,12
COc1ccc(NC(=O)N(CCCN2CCOCC2)Cc2cccnc2)c(OC)c1,-11,15,-14,7,-5,.
CC1(C)CC2CC(C)(CN2C(=O)COC(=O)c2ccc(Cl)c(N)c2)C1 (configuration not stated),1,6,22,6,-3,-14
CCC(=O)c1ccc(OCC(=O)Nc2nc(-c3cccnc3)cs2)cc1,6,12,5,.,-3,.
Cc1nc2c(c(C)nn2-c2ccccc2)c(C)c1CCC(=O)NCCCOC(C)C,7,13,4,.,10,10
Cc1ccc(C)n1-c1ccc(C(=O)N/N=C/c2ccncc2)cc1,-12,6,-6,12,-6,3
COc1cccc(-c2cc(C(F)(F)F)n3ncc(C(=O)N4CCc5ccccc5C4)c3n2)c1,.,1,0,22,14,3
COc1ccccc1CCN1CCCC(CN(C)Cc2ccc(OCCO)cc2)C1 (configuration not stated),-11,20,-8,.,?,6
CN1CCN(c2ccc(Cl)cc2NC(=O)CCN2C(=O)c3ccccc3C2=O)CC1,-6,8,-21,77*,-1,8
COc1ccccc1-n1c(SCC(=O)Nc2ccc3c(c2)OCO3)nc2c(c1=O)SCC2,13,26,21,89*,9,36
O=c1[nH]c(Sc2ccc([N+](=O)[O-])cc2[N+](=O)[O-])nc2ccccc12,-31,15,3,.,61*,.
